Diaph inh CS = counter-screen for diaphorase-based assays: diaphorase inhibitors and chemical oxidizers; diaphorase resazurin-to-resorufin fluorescence, NADH, 16 min; bacterial (C. kluyveri) enzyme, not human; inhibition, % at 20 µM; 0.69% of 190,000 active;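 active = primary screen inhibition at 20 µM above a set limit, cut at about 50% in these data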;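 note: plate controls were DMSO with full reaction for no effect and wells lacking NADH for full effect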
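Test system: Clostridium kluyveri diaphorase enzyme / Quantity: diaphorase at 0.14 U/mL in enzyme working solution / Incubation: 16-min room-temperature incubation before reading / Benchmarks: NADH-free wells as positive control, DMSO-only neutral wells / Signal: resorufin fluorescence 544/590 nm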
CTSL1 counter = blocks F. hepatica cathepsin L1 in PFM18AAP counter-screen | inhibition, % at 5.96 µM | 0.49% of 300,000 active | AID 1906 | recombinant F. hepatica cathepsin L1, Z-Leu-Arg-MCA fluorescence;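 active = inhibition above the mean of all tested compounds plus 3 SD, set per screening campaign, cut at about 17% in these data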;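 note: 0% = plate median of test compound wells and 100% = 1 µM Z-Phe-Ala-diazomethylketone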
HKDC1 inh = HKDC1 (human) hexokinase inhibition; 0.16% of 340,000 active; recombinant HKDC1, G6PDH/diaphorase resazurin coupled fluorescence; inhibition, % at 20 µM; Q2TB90;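 active = inhibition above about 35% when tested at 20 µM, limit read from the data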;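 note: plate controls were DMSO wells with enzyme for no effect and DMSO wells lacking enzyme for full effect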
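Test system: HK5 enzyme. Quantity: 5 µg/mL HK5 final. Reagent: glucose and ATP substrates. Schedule: 90 min reaction incubation at room temperature, dark. Technique: resazurin-to-resorufin fluorescence via G6PDH and diaphorase coupling, 525/613 nm. Control set: DMSO wells with and without enzyme mix.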
ATG4B inh = blocks human ATG4B protease cleavage of LC3 substrate. inhibition, % at 8.33 µM. 0.51% of 340,000 active. ATG4B cleavage of LC3-PLA2, NBD-HPC fluorescence, 1 h. AID 504462. Q9Y4P1; in the data active = inhibition above about 40%
Target sequence (Q9Y4P1 whole entry, looked up): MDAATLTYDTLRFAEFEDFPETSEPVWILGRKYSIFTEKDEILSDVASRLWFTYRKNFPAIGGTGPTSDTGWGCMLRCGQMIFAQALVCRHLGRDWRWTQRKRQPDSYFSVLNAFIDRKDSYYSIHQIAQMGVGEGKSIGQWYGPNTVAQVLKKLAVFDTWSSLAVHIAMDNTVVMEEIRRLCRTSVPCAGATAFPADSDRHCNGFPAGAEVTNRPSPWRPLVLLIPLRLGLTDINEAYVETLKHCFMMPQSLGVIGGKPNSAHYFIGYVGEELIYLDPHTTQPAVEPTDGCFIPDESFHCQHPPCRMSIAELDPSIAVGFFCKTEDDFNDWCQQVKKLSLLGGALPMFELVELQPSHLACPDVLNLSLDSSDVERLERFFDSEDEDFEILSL
Diaphorase act = counter-screen for diaphorase-based assays: diaphorase activators and chemical reducers | AID 1229 | 0.005% of 190,000 active | activation factor at 20 µM | Diaphorase/resazurin coupled assay, resorufin fluorescence, 16 min; stronger effect = higher value; 1 = vehicle wells, 0 = NADH-free wells;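 active = diaphorase activity raised at least twofold by the compound at 20 µM; inactive = activation factor below 2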
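Measured by – red resorufin fluorescence at 544/590 nm excitation/emission · Test system – Clostridium kluyveri diaphorase, purified enzyme · Incubation – reaction time 16 min, room temperature · Buffer or medium – 50 mM HEPES pH 7.4 with 4.542 mM MgCl2, 0.005% Tween 20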
An asterisk follows results filed as active; x = no result shown. Rows were chosen to be rich in hits. Some 1.4% of all compounds tested hit in one or more screens of this group.

SMILES	Diaph inh CS	CTSL1 counter	HKDC1 inh	ATG4B inh	Diaphorase act
COc1ccc(C(C(=O)NCCC(C)C)N(CCO)C(=O)c2snc(C(N)=O)c2N)cc1 (stereo not given)	x	7	-3	-2	x
COc1ccc(-n2c(=S)[nH]c3c(oc4ccccc43)c2=O)cc1	68*	0	12	-7	0.3
COCCN=c1scc(-c2cccs2)n1/N=C/c1ccc(O)c(O)c1O	69*	6	10	7	0.3
O=C(c1ccco1)N(CCC(c1ccccc1)c1ccco1)Cc1ccccc1 (stereo not given)	25	31*	3	37	0.8
Cc1cccc2nc(-c3cccnc3)c(Nc3ccccc3)n12	-13	-2	-25	-5	1.1
Cc1c(NC(=O)CSCc2ccc(Cl)cc2Cl)cccc1C(=O)O	x	19*	-2	-4	x
O=C(NNC(=O)c1ccccc1OCc1ccc(F)cc1)c1ccccc1O	x	x	-6	-2	x
ClC1(CNc2ccccc2)CCN(Cc2ccccc2)CC1	x	1	5	-1	x
COc1ccc(Nc2nc3[nH]c(=O)cc(O)c3s2)cc1	69*	-4	3	-13	0.3
O=C(COC(=O)C1CCN(c2ccc(C(F)(F)F)cn2)CC1)c1ccc(F)cc1	x	18*	5	9	x
COc1ccc(-n2cnc3ccccc3c2=O)c([N+](=O)[O-])c1	x	x	9	-4	x
CCOc1ccc(N=C2NC(=O)C(CC(=O)Nc3ccccc3)S2)cc1 (stereo not given)	10	19*	5	-1	0.9
CC(NS(=O)(=O)c1ccccc1)C(c1cccs1)N1CCOCC1 (stereo not given)	2	79*	-1	-4	1
O=C(COC(=O)CNC(=O)c1cccc(F)c1)NCCC1=CCCCC1	1	22*	15	-5	1
COc1ccc(Oc2cccc(Cl)c2CNC(=O)c2ccccc2C(=O)O)cc1	x	-3	-1	-3	x
CC(C)c1ccc(NC2CCCN(C(=O)C3=NN(C)C(=O)CC3)C2)cc1 (stereo not given)	x	-5	1	-1	x
C[C@H]1O[C@@H](n2cc(F)c(=O)[nH]c2=O)[C@H](O)[C@@H]1O	x	2	0	-1	x
COc1cc2nc(=S)n3[nH]c(COc4ccccc4C)nc3c2cc1OC	91*	0	-16	5	0.1
O=c1nc(Nc2ccc([N+](=O)[O-])cc2)[nH]c(=O)[nH]1	x	-1	3	-6	x
CCOc1ccc(C(=O)C2CCN(C(=O)c3ccc([N+](=O)[O-])cc3)CC2)cc1	x	2	3	-1	x
O=C(CCCSc1ccccc1)Nc1nc(-c2ccco2)c(-c2ccco2)s1	37	-5	23	14	0.6
CNc1ccc(Br)cc(C(=O)/C=C/c2cccc(OC)c2OC)c1=O	59*	1	27	7	0.4
CC(=O)Oc1c(I)cc(I)cc1C(=O)Nc1ccc(Cl)cc1	x	-1	5	24	x
O=C(NCCCNC(=O)c1cnccn1)c1ccc(Br)cc1	x	-2	-2	4	x
O=C(COC(=O)c1ccc([N+](=O)[O-])s1)Nc1ccccc1	0	74*	-1	-11	1
SMILES	Diaph inh CS	CTSL1 counter	HKDC1 inh	ATG4B inh	Diaphorase act
CS(=O)(=O)N(CC(=O)Nc1cccc([N+](=O)[O-])c1)c1ccccc1	14	-2	-6	-4	0.9
Cc1cc(C)nc(Nc2n[nH]c(-c3ccc(N)cc3)n2)n1	6	-5	-2	-11	0.9
COc1ccc(C(=O)C2CCCN(C(=O)COc3ccc(C(C)=O)cc3)C2)cc1F (stereo not given)	70*	-1	-3	-1	0.3
CC(=O)c1ccccc1NC(=O)CN1C(=O)CS/C1=C\c1nc(-c2ccc(C)cc2)cs1	5	18*	-11	-6	0.9
O=C1C2=C(c3ccccc31)[N+](=O)[C@@H]1CCCC[C@@H]1N2[O-]	76*	-2	6	-9	0.2
CNc1ccc(Br)cc(C(=O)/C=C/c2cccc(Cl)c2Cl)c1=O	68*	x	23	15	0.3
COCCNC(=S)N1CCN(Cc2ccc3c(c2)OCO3)CC1	x	3	-9	3	x
O=C(CSc1ccc(-c2ccccn2)nn1)c1ccc(F)cc1	58*	1	-1	-2	0.4
Cc1cccc(C)c1NC(=O)COC(=O)c1cc[n+]([O-])cc1	x	-3	4	1	x
Cc1ccc(S(=O)(=O)N2CCC(C(=O)N3CCc4ccccc43)CC2)cc1C	x	x	1	22	x
Cc1cc(C)cc(NC(=O)c2cc(C)nc3ccccc23)c1	x	-2	2	3	x
O=C(CCN1CCOCC1)NNC(=S)NC(=O)c1ccc(Br)cc1	66*	2	-13	2	0.3
CC(C)NS(=O)(=O)c1ccc(CCC(=O)NCc2cccnc2)cc1	10	7	-1	-6	0.9
CCN(CC)S(=O)(=O)c1ccc(N2CCCC2)c(NC(=O)CC(C)(C)C)c1	x	20*	-2	-6	x
CC(=O)n1cc([C@H]2C=C(C(=O)N3CCN(Cc4ccccc4)CC3)O[C@@H](OCCCCO)C2)c2ccccc21	35	0	-1	-31	0.7
C=C1C[C@H](O[C@@H]2O[C@H](CO)[C@@H](O)[C@H](O)[C@H]2O)[C@@H]2[C@H](OC(=O)[C@H]2C)[C@H]2[C@H](C)[C@H](O)C[C@@H]12	x	x	-6	5	x
COc1ccc(CCn2c(C)cc(C(=O)CCl)c2C)cc1OC	7	44*	9	-1	0.9
N#Cc1sc2nc3c(c(-c4ccco4)c2c1N)CCCC3	52*	6	4	5	0.5
CSCCC(NS(=O)(=O)c1ccc2c(c1)c(=O)n(C)c(=O)n2C)C(=O)NC1CCN(Cc2ccccc2)CC1 (stereo not given)	6	40*	-11	0	0.9
COc1ccc2c(=O)c3c(=O)n(Cc4ccco4)c(-c4ccco4)nc3oc2c1	52*	3	19	-8	0.5
CCOC(=O)N1CCN(C(=O)Nc2cccc3ccccc23)CC1	12	17*	6	-12	0.9
Fc1ccc(-c2nnn(Cc3ccc(F)cc3Cl)n2)cc1	x	-1	1	27	x
CN=c1scc(-c2ccc(F)cc2)n1/N=C/c1ccc(O)c(O)c1	50*	x	-1	-14	0.5
O=C(CSc1nc(-c2ccc(F)cc2)nc2c1Cc1ccccc1O2)Nc1cccc(C(=O)O)c1	61*	x	57*	6	0.4
O=c1nc2s/c(=C\c3ccc(-c4ccccc4[N+](=O)[O-])o3)c(=O)n2nc1-c1ccccc1	69*	x	17	-2	0.3
CCOC(=O)c1c(C)oc2c1c(C=NCc1ccccn1)c(O)c1ccccc12	64*	x	22	2	0.4
Cc1cccc(/C=N/n2c(C)nc3ccccc3c2=O)c1	x	-1	-2	3	x

Screening data (PubChem BioAssay)
